This is an account of results in ChEMBL document CHEMBL5653631, “A Potent and Selective ULK1 Inhibitor Suppresses Autophagy and Sensitizes Cancer Cells to Nutrient Stress” (iScience, 2018).

SMILES strings stand for the structures. Active and inactive are the calls of the source. The calls are words filed in the database; no cut-off is given here.

One experiment concerns U2OS. The experiment in a line: Inhibition of autophagy in human U2OS cells assessed as ATG12-positive puncta formation at 5 uM incubated for 2.5 hrs in presence of AZD8055 by Fluorescent microscopy based analysis. The experiment is classed as functional, cell-based. In outline:
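U2OS cells treated 2.5 hr with vehicle or 100 nM AZD8055, with or without 5 μM inhibitor; fixed and immunostained for endogenous ATG12; ATG12-positive puncta (phagophores) assessed by fluorescence microscopy.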

Experiment [1] has as its target Tyrosine-protein kinase Fes/Fps (Homo sapiens) (UniProt P07332). Nature of the experiment: Inhibition of human recombinant FES at 40 nM in presence of ATP by radiometric assay relative to control.
Experiment [2] has as its target Leukocyte tyrosine kinase receptor (Homo sapiens) (UniProt P29376). Nature of the experiment: Inhibition of human recombinant LTK at 40 nM in presence of ATP by radiometric assay relative to control.
The target of experiment [3] is Serine/threonine-protein kinase 24 (Homo sapiens) (UniProt Q9Y6E0). The experiment in a line: Inhibition of human recombinant MST3 at 40 nM in presence of ATP by radiometric assay relative to control.
Serine/threonine-protein kinase 24 (Homo sapiens), sequence (Q9Y6E0 whole entry, looked up): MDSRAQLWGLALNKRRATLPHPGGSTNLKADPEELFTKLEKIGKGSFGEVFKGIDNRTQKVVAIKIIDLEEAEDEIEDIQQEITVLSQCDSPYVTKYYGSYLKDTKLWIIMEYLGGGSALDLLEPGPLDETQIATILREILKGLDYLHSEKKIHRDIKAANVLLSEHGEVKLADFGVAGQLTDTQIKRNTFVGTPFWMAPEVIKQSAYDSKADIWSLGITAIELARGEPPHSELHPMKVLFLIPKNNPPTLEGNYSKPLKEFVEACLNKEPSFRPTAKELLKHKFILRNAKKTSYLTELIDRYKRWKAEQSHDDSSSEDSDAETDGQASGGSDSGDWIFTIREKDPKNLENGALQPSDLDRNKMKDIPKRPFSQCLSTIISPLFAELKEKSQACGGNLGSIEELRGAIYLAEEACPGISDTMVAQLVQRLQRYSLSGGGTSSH
For experiment [4], the target named is High affinity nerve growth factor receptor (Homo sapiens) (UniProt P04629). Nature of the experiment: Inhibition of human recombinant TRKA at 40 nM in presence of ATP by radiometric assay relative to control.
In experiment [5] the target is Mitogen-activated protein kinase kinase kinase kinase 4 (Homo sapiens) (UniProt O95819). Nature of the experiment: Inhibition of human recombinant HGK at 40 nM related to control ULK1.
Mitogen-activated protein kinase kinase kinase kinase 4 (Homo sapiens), sequence (O95819 2-1239 limits assumed): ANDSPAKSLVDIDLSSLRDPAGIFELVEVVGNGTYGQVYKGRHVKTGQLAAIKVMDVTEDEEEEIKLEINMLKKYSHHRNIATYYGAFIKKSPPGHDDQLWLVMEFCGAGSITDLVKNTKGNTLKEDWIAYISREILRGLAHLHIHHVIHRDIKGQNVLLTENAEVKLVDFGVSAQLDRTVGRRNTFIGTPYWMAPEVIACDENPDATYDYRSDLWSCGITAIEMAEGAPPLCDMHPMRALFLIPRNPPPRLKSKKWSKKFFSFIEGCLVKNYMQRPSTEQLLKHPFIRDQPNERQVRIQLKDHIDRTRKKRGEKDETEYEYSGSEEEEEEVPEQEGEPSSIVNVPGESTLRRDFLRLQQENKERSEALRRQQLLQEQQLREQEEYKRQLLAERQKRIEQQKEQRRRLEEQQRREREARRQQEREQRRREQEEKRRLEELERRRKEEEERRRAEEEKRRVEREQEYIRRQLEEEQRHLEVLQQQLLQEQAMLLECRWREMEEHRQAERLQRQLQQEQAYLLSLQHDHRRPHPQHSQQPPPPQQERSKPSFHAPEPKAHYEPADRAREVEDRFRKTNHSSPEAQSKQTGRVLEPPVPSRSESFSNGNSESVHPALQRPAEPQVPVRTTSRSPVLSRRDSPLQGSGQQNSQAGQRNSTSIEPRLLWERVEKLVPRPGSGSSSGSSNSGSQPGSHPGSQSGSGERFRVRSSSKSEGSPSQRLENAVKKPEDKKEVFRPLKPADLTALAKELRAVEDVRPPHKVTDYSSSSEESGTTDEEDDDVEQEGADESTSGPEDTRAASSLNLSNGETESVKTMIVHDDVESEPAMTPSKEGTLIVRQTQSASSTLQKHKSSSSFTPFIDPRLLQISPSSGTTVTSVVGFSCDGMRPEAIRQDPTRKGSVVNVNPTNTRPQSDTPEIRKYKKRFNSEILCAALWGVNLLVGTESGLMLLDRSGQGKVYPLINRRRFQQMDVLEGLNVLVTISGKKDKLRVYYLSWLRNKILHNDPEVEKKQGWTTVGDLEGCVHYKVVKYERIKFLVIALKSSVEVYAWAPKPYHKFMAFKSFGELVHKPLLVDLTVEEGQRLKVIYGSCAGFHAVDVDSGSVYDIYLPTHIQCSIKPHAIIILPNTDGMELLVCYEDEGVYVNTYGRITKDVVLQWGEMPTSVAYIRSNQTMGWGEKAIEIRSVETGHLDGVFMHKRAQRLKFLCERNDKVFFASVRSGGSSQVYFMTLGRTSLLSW
Experiment [6] concerns the target Serine/threonine-protein kinase 4 (Homo sapiens) (UniProt Q13043). Nature of the experiment: Inhibition of human recombinant MST1 at 40 nM in presence of ATP by radiometric assay relative to control.
The species named for a further experiment is Homo sapiens. The experiment in a line: Inhibition of human recombinant ABL at 500 nM in presence of ATP by radiometric assay relative to control. In outline:
(§1)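 Panel of 327 recombinant human kinases in radiometric activity assays, each screened in duplicate at a single inhibitor concentration; percent activity remaining relative to vehicle control, percent inhibition taken as 100 minus activity remaining.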

The target of experiment [7] is ALK tyrosine kinase receptor (Homo sapiens) (UniProt Q9UM73). The experiment in a line: Inhibition of human recombinant ALK at 500 nM in presence of ATP by radiometric assay relative to control. The essentials:
as §1

The target of experiment [8] is Casein kinase II subunit alpha' (Homo sapiens) (UniProt P19784). The experiment in a line: Inhibition of human recombinant CK2a2 at 500 nM in presence of ATP by radiometric assay relative to control.
Casein kinase II subunit alpha' (Homo sapiens), sequence (P19784 whole entry, looked up): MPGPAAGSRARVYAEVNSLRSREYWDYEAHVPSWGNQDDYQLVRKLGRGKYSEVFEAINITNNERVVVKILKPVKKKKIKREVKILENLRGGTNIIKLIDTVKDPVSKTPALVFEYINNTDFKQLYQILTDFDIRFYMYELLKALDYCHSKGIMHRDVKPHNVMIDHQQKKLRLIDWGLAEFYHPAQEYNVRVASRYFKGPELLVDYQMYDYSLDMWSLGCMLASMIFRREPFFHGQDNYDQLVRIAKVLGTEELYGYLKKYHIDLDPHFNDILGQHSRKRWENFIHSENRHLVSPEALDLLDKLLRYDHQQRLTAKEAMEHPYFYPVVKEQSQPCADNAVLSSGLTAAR
Experiment [9] has the same target. The experiment in a line: Inhibition of human recombinant CK2a2 at 500 nM related to control ULK1.
Experiment [10] deals with T1, Serine/threonine-protein kinase Nek1 (Homo sapiens) (UniProt Q96PY6).
T1 sequence (whole entry): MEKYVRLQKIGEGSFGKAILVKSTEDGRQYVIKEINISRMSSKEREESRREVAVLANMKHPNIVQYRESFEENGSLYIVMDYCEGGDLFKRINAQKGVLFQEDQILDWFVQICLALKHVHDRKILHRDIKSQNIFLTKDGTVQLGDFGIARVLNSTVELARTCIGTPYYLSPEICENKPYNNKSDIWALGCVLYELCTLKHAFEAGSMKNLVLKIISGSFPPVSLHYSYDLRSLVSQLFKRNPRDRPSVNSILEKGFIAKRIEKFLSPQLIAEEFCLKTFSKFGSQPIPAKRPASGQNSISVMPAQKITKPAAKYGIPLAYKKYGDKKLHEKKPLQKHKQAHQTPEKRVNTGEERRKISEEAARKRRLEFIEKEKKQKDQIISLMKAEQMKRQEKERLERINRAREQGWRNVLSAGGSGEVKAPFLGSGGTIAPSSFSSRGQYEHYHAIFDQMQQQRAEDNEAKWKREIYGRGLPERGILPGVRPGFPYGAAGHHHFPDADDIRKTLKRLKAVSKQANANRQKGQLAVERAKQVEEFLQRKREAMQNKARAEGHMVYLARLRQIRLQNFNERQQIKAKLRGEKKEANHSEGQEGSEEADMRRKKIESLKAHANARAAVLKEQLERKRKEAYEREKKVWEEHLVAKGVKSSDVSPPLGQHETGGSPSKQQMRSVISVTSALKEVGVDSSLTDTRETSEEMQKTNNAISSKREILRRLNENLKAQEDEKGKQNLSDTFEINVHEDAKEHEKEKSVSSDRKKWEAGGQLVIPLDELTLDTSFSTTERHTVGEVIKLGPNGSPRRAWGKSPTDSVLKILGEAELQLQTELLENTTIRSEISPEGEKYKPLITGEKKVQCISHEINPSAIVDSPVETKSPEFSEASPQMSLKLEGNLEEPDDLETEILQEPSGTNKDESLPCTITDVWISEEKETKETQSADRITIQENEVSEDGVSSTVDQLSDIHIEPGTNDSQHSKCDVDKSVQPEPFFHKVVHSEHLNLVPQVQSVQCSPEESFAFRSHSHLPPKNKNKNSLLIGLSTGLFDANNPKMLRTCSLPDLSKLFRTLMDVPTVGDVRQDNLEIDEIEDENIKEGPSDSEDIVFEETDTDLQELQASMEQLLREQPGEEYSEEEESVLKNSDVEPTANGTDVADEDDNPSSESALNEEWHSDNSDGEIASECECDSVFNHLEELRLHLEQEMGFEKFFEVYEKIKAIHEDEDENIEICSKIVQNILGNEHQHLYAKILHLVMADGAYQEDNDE
Nature of the experiment: Inhibition of human recombinant NEK1 at 15 nM in presence of ATP by radiometric assay relative to control.

The target in experiment [11] is [Pyruvate dehydrogenase (acetyl-transferring)] kinase isozyme 4, mitochondrial (Homo sapiens) (UniProt Q16654). Nature of the experiment: Inhibition of human recombinant PDHK4 at 15 nM in presence of ATP by radiometric assay relative to control.
[Pyruvate dehydrogenase (acetyl-transferring)] kinase isozyme 4, mitochondrial (Homo sapiens), sequence (Q16654 whole entry, looked up): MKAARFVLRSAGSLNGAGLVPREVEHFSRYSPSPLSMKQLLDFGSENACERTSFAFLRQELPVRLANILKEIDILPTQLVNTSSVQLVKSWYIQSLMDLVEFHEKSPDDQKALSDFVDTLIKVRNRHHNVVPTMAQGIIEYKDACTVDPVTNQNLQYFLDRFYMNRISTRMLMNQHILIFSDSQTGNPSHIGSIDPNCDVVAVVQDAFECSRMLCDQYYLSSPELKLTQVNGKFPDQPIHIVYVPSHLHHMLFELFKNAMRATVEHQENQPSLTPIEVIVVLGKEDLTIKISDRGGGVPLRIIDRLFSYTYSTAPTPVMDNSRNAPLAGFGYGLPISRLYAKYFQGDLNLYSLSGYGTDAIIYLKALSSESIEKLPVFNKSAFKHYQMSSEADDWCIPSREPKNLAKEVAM
Experiment [12] concerns the target cAMP-dependent protein kinase catalytic subunit alpha (Homo sapiens) (UniProt P17612). The experiment in a line: Inhibition of human recombinant PKACalpha at 15 nM related to control ULK1.
Experiment [13] has as its target Tau-tubulin kinase 1 (Homo sapiens) (UniProt Q5TCY1). Nature of the experiment: Inhibition of human recombinant TTBK1 at 15 nM related to control ULK1.

Leukocyte tyrosine kinase receptor (Homo sapiens), sequence (P29376 whole entry): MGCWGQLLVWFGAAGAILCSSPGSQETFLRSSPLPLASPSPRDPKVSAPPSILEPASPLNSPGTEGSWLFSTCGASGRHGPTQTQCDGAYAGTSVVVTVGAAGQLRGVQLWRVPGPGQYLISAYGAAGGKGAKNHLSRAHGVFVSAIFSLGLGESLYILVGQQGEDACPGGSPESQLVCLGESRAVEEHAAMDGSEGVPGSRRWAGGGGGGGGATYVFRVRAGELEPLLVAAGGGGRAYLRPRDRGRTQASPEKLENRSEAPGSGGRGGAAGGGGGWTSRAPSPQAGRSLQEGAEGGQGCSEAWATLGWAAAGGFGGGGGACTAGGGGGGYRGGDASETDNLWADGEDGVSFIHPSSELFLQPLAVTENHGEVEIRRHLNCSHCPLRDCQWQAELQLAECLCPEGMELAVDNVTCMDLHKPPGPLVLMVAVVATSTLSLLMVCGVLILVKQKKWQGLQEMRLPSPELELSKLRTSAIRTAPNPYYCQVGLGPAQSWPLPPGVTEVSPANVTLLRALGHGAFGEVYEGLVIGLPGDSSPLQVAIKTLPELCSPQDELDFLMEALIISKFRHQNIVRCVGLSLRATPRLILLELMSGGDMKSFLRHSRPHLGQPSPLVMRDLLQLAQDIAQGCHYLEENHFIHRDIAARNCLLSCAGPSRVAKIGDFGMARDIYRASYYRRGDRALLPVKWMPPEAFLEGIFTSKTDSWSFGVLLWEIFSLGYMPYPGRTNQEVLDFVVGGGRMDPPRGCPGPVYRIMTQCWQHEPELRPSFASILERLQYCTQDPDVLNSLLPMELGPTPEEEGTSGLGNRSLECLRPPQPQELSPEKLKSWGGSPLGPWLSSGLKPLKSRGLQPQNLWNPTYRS
Tyrosine-protein kinase Fes/Fps (Homo sapiens), sequence (P07332 whole entry): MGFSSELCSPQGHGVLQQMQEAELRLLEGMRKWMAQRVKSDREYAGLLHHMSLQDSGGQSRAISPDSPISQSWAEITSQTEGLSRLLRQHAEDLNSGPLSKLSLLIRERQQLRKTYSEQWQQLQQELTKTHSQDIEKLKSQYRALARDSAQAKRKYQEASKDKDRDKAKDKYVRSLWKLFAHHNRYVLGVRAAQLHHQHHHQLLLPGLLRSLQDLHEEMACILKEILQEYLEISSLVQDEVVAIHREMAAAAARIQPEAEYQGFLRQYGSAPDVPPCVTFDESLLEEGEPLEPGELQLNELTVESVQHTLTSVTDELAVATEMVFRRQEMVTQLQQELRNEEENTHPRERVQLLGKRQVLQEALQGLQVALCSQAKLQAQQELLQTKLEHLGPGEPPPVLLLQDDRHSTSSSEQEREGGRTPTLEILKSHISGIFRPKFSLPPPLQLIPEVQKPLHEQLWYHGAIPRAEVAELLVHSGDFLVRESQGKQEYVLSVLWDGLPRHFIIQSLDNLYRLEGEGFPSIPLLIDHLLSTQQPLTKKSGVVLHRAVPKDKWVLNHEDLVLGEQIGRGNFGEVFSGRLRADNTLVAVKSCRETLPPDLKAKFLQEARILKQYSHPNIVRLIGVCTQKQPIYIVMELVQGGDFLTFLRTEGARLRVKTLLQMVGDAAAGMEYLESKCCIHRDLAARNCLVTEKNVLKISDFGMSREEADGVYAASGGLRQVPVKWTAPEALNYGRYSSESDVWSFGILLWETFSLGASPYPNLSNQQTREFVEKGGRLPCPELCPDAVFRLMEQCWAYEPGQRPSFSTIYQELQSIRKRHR
Serine/threonine-protein kinase 4 (Homo sapiens), sequence (Q13043 whole entry, looked up): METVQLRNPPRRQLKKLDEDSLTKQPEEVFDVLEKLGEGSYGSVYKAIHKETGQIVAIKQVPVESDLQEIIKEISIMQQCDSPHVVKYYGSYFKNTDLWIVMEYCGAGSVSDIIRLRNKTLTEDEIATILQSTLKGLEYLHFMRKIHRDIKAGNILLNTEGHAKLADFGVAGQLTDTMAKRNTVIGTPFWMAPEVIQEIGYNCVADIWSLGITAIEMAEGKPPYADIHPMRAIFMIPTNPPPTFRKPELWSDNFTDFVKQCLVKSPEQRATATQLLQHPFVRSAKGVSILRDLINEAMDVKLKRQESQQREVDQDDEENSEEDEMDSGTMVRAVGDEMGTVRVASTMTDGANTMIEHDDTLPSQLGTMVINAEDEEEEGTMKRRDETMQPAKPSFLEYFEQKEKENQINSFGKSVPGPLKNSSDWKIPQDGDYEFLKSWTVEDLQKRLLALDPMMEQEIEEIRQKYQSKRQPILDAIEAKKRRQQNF

The inhibition is the percentage by which the read-out fell short of the control. On to `O=C(N[C@@H](C1CC1)C(F)(F)F)c1cc(-c2cnn3cc(-c4ccc(F)cc4)cnc23)cs1`, for which the inhibition entry in the experiment on U2OS is “Active”. Also, the inhibition in experiment [1] came out at 15%; in experiment [2] it was 0%; in experiment [3], 20%; in experiment [4], 0%; in experiment [6] it was 0%. Also, the fold change (FC) in experiment [5] came out at 0.

As to `CNC(=O)c1ccccc1Oc1nc(Nc2cc(OC)c(OC)c(OC)c2)ncc1Br`, the inhibition turned out to be 14% in the experiment filed under Homo sapiens, 0% in [7] and 5% in experiment [8]. The fold change (FC) in experiment [9] came out at 0.07.

On to `CC(C)[C@H](NC(=O)c1cc(-c2cnn3cc(-c4ccc(OCCN5CCCCC5)cc4)cnc23)cs1)C(F)(F)F`, for which the inhibition is 3% in [10] and 2% in experiment [11]. Further, the fold change (FC) in [12] and in experiment [13] was 0 each time.
